Measurements published in ChEMBL document CHEMBL3124924, “Bifunctional ethyl 2-amino-4-methylthiazole-5-carboxylate derivatives: synthesis and in vitro biological evaluation as antimicrobial and anticancer agents” (2014).
≈ marks a conversion by molar mass, not a printed value. Calls of active or inactive are those of the source. The rule behind the calls is not given here.

Legend:
Candida albicans [1] = assay: Antifungal activity against Candida albicans ATCC 10231 assessed as growth inhibition at 1 mg/mL after 48 hrs by agar-cup diffusion method; assay type: functional; details: ATCC 10231, 48 h, read-out: DIZ
How it was run: (§1)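 Agar-cup diffusion: 1 mL of 6 h broth culture seeded per 100 mL molten sterile agar at 45 °C and poured into plates. 8 mm cups cut, each filled with 0.1 mL of 1 mg/mL test solution. Incubated 37 °C for 24 h, 48 h for C. albicans. DMSO control per organism. Inhibition zone diameter in mm, mean of three measurements.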

LOX IMVI = assay: Cytotoxicity against human LOXIMVI cells assessed as growth inhibition at 10 uM after 48 hrs by SRB assay; assay type: functional; details: read-out: GI
How it was run: (§2)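 NCI-60 one-dose primary screen run by the NCI Drug Evaluation Branch across the full 60-line panel. Single high-dose treatment with 48 h continuous drug exposure. Cell growth estimated by sulforhodamine B protein staining. Results given as percent growth of treated cells and expressed as percentage growth inhibition.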

SN12C = assay: Cytotoxicity against human SN12C cells assessed as growth inhibition at 10 uM after 48 hrs by SRB assay; assay type: functional; details: read-out: GI; how it was run: as §2
SR = assay: Cytotoxicity against human SR cells assessed as growth inhibition at 10 uM after 48 hrs by SRB assay; assay type: functional; details: read-out: GI; how it was run: as §2
MOLT-4 = assay: Cytotoxicity against human MOLT4 cells assessed as growth inhibition at 10 uM after 48 hrs by SRB assay; assay type: functional; details: MOLT-4, 48 h, read-out: GI; how it was run: as §2
K562 = assay: Cytotoxicity against human K562 cells assessed as growth inhibition at 10 uM after 48 hrs by SRB assay; assay type: functional; details: K562, 48 h, read-out: GI; how it was run: as §2
IGROV-1 = assay: Cytotoxicity against human IGROV1 cells assessed as growth inhibition at 10 uM after 48 hrs by SRB assay; assay type: functional; details: IGROV-1, 48 h, read-out: GI; how it was run: as §2
HCC 2998 = assay: Cytotoxicity against human HCC2998 cells assessed as growth inhibition at 10 uM after 48 hrs by SRB assay; assay type: functional; details: HCC 2998, 48 h, read-out: GI; how it was run: as §2
NCI-H226 = assay: Cytotoxicity against human NCI-H226 cells assessed as growth inhibition at 10 uM after 48 hrs by SRB assay; assay type: functional; details: NCI-H226, 48 h, read-out: GI; how it was run: as §2
Aspergillus niger = assay: Antifungal activity against Aspergillus niger assessed as growth inhibition at 1 mg/mL after 24 hrs by agar-cup diffusion method; assay type: functional, organism-based; how it was run: as §1
Candida albicans [2] = assay: Fungicidal activity against Candida albicans ATCC 10231 after 18 hrs; assay type: functional; details: ATCC 10231, 18 h
How it was run: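 Continuation of the broth-dilution MIC test. A loopful from each tube without visible growth spread on a quarter of a Mueller-Hinton agar plate and incubated 18 h. Lowest concentration giving no growth on subculture taken as the MBC.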

Candida albicans [3] = assay: Antifungal activity against Candida albicans ATCC 10231 assessed as growth inhibition after 48 hrs by two-fold serial dilution assay; assay type: functional; details: ATCC 10231, 48 h
How it was run: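 Twofold serial broth dilution run on compounds giving inhibition zones of 13 mm or more. Organisms pre-grown in suitable broth at 37 °C, 24 h for bacteria and 48 h for fungi. Dilution series 200, 100, 50, 25, 12.5, 6.25. Each 5 mL tube inoculated with 0.1 mL and incubated 37 °C for 48 h. Tubes scored for presence or absence of growth.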

Staphylococcus aureus = assay: Antibacterial activity against Staphylococcus aureus ATCC 6538 assessed as growth inhibition at 1 mg/mL after 24 hrs by agar-cup diffusion method; assay type: functional; details: ATCC 6538, 24 h, read-out: DIZ; how it was run: as §1
Pseudomonas aeruginosa = assay: Antibacterial activity against Pseudomonas aeruginosa ATCC 27853 assessed as growth inhibition at 1 mg/mL after 24 hrs by agar-cup diffusion method; assay type: functional; details: ATCC 27853, 24 h, read-out: DIZ; how it was run: as §1

Row | SMILES | zone of inhibition at 1000 µg/mL (Candida albicans [1]) | inhibition of growth at 10 µM (LOX IMVI) | inhibition of growth at 10 µM (SN12C) | inhibition of growth at 10 µM (SR) | inhibition of growth at 10 µM (MOLT-4) | inhibition of growth at 10 µM (K562) | inhibition of growth at 10 µM (IGROV-1) | inhibition of growth at 10 µM (HCC 2998) | inhibition of growth at 10 µM (NCI-H226) | growth inhibition (GI) (Aspergillus niger) | MFC (Candida albicans [2]) | MIC (Candida albicans [3]) | zone of inhibition at 1000 µg/mL (Staphylococcus aureus) | zone of inhibition at 1000 µg/mL (Pseudomonas aeruginosa)
1 | Cc1nc(NC(=O)NC2CCCCC2)sc1C(=O)NN | > 13 mm | 7.54% | < 10% | < 10% | < 10% | < 10% | 28% | < 10% | < 10% | inactive | 100 µg/mL (≈ 336 µM) | 50 µg/mL (≈ 168 µM) | > 13 mm | > 13 mm
2 | CCOC(=O)c1sc(NC(=O)c2cc(OC)c(OC)c(OC)c2)nc1C | > 13 mm | 3.7% | 7.38% | 21% | 12.4% | 49% | < 10% | 42.7% | 12% | inactive | – | – | > 13 mm | > 13 mm
3 | CCOC(=O)c1sc(NC(=O)NC2CCCCC2)nc1C | > 13 mm | 13% | 5.62% | 35.3% | 12.3% | 9.69% | 43.7% | < 10% | 9.89% | inactive | – | – | > 13 mm | > 13 mm
4 | Cc1nc(NC(=O)Nc2ccccc2)sc1C(=O)NN | > 13 mm | 10.1% | < 10% | 25.8% | < 10% | < 10% | < 10% | 6.85% | 2.53% | inactive | 25 µg/mL (≈ 85.8 µM) | 25 µg/mL (≈ 85.8 µM) | > 13 mm | > 13 mm
5 | CCOC(=O)c1sc(NC(=O)Nc2ccccc2)nc1C | > 13 mm | 4.13% | 4.19% | 14.3% | 23.7% | 39% | 72.9% | 27.4% | 11.3% | inactive | 25 µg/mL (≈ 81.9 µM) | 25 µg/mL (≈ 81.9 µM) | > 13 mm | > 13 mm
6 | Cc1nc(NC(=S)Nc2ccc(F)cc2)sc1C(=O)NN | > 13 mm | 6.73% | 2.43% | < 10% | < 10% | < 10% | 6.51% | 10.5% | 5.35% | inactive | 12.5 µg/mL (≈ 38.4 µM) | 12.5 µg/mL (≈ 38.4 µM) | > 13 mm | > 13 mm
7 | Cc1nc(N)sc1C(=O)Nc1ccc(F)cc1 | > 13 mm | < 10% | 3.01% | < 10% | < 10% | < 10% | < 10% | 11.8% | 5.62% | inactive | 100 µg/mL (≈ 398 µM) | 100 µg/mL (≈ 398 µM) | > 13 mm | > 13 mm
8 | CCOC(=O)c1sc(NS(=O)(=O)c2ccccc2)nc1C | > 13 mm | < 10% | < 10% | < 10% | 24.4% | < 10% | 93.1% | 72.5% | < 10% | inactive | – | – | > 13 mm | > 13 mm
